Compound activity as filed in PubChem BioAssay.
Shown are actives, neighbours in structure and some others; about 2.5% of the full set was active somewhere.
MBD2 inh = inhibitors of MBD2 binding to methylated DNA, primary screen, biochemical, TR-FRET, DNA-binding domain, human. Methyl-CpG-binding domain protein 2 (Homo sapiens), Q9UBB5. MBD2 binding to methylated oligonucleotide. inhibition, % at 4.4 µM. 370,000 compounds, 0.31% hits; in the data active = inhibition above about 13%
UHRF1 MBD2 ctr = UHRF1 methylated DNA binding inhibitors, primary screen, counter-screen for MBD2 inhibitor project, biochemical, TR-FRET, human UHRF1, single concentration; E3 ubiquitin-protein ligase UHRF1 (Homo sapiens), Q96T88; UHRF1 binding to methylated oligo; inhibition, % at 4.4 µM; 370,000 compounds, 0.75% hits; AID 687016, 2013;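 also: UHRF1 SRA domain binding a hemimethylated CpG hairpin DNA probe; 0% = median of test compound wells and 100% = reference inhibitor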
Target sequence (Q96T88 whole entry, looked up, the tested form may be a part): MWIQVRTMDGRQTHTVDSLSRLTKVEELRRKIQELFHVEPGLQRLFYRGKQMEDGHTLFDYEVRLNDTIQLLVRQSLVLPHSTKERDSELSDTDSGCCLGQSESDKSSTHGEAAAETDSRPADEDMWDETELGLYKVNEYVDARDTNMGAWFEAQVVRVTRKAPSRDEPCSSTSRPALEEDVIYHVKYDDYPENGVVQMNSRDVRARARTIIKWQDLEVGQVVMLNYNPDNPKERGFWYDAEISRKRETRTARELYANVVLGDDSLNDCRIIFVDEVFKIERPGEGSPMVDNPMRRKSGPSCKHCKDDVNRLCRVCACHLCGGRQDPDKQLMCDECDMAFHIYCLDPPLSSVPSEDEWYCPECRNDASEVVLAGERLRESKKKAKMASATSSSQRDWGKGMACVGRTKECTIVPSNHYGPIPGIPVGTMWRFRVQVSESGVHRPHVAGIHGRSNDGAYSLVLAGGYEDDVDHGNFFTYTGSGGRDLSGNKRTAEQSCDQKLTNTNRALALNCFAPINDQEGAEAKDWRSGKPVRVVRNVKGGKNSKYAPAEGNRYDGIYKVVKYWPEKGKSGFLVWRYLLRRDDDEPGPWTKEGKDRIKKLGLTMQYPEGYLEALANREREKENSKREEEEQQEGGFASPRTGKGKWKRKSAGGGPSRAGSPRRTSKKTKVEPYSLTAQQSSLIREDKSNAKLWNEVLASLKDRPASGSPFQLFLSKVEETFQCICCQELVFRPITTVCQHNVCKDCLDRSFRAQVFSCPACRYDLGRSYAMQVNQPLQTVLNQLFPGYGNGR
Pemphigus Ab inh = inhibitors of pemphigus antibody binding to DSG3, primary screen, biochemical, bead-based, flow cytometry, scFv-GFP | Desmoglein-3 (Homo sapiens), P32926 | DSG3-coupled beads, scFv-anti-DSG3-GFP binding; stronger effect = lower value | binding (percent of control), % at 10 µM | 310,000 compounds, 0.48% hits | AID 588358, 2011;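 active = binding more than 3 SD below its plate's average and above zero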
SUMO1 PPI mod = modulators of SUMO1 protein-protein interactions, primary screen, biochemical, uHTS | Small ubiquitin-related modifier 1 (Homo sapiens), P63165 | SUMO1 binding to a labelled peptide, TR-FRET, 1 h | inhibition, % at 20 µM | 360,000 compounds, 0.33% hits; in the data active = inhibition above about 37%
DNMT1 inh = human DNMT1 methyltransferase inhibitors, primary screen, biochemical, molecular beacon, fluorescence, HinP1I cleavage, uHTS; inhibition (reported as % activation of signal), % at 10 µM; 360,000 compounds, 0.83% hits; AID 588458, 2011; in the data active = inhibition above about 50%
NS3 helicase inh = inhibitors of HCV NS3 helicase, primary screen, biochemical, Cy5 molecular beacon fluorescence; Hepatitis C virus NS3 helicase; NS3 helicase DNA unwinding; inhibition, % at 10.9 µM; 290,000 compounds, 0.56% hits;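 active = inhibition above the mean of all tested compounds plus 3 SD, set per campaign, cut at about 35% in these data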;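 also: 0% = DMSO wells and 100% = thioflavine S control wells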
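Test system: hepatitis C virus NS3 helicase domain fragment enzyme. Also added: annealed dual-labelled DNA beacon duplex, ATP-started. Timing: 60 min unwinding reaction at 25 °C after ATP addition. Technique: Cy5 fluorescence. Measure: % inhibition of unwinding.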
UHRF1 DNA bind = UHRF1 methylated DNA binding inhibitors, counter-screen for MBD2 inhibitor project, biochemical, TR-FRET, human UHRF1 | shares compounds with MBD2 inh | UHRF1 binding to methylated oligonucleotide | inhibition, % at 4.4 µM | 1,000 compounds, 25% hits | AID 720530, 2013;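 also: UHRF1 SRA domain binding a labeled hemimethylated CpG hairpin DNA; 0% = vehicle only and 100% = reference inhibitor with vehicle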
MBD2 DBD conf = inhibitors of MBD2 binding to methylated DNA, confirmation, biochemical, TR-FRET, DNA-binding domain, human; TR-FRET MBD2-DBD binding to methylated oligonucleotide; AID 720531, 2013; 1,000 compounds, 26% hits; shares compounds with MBD2 inh; inhibition, % at 4.4 µM; in the data active = inhibition above about 14%
* hit, by the source's call; x = no result shown. Rule as the data show it, unless noted: active = inhibition above about 21%; inactive = the rest.

SMILES | MBD2 inh | UHRF1 MBD2 ctr | Pemphigus Ab inh | SUMO1 PPI mod | DNMT1 inh | NS3 helicase inh | UHRF1 DNA bind | MBD2 DBD conf
O=C(Cc1cccs1)Nc1nnc(CCc2ccccc2)s1 | 1.5 | -0.8 | 124.6 | -3.1 | 2.4 | 18.1 | x | x
CC1(c2nnnn2Cc2ccccc2)CCC(=O)N1CCc1ccccc1F (stereo not drawn) | 15.1* | 21.8* | x | -7.1 | x | x | 13.0 | 6.3
O=C(COCC(=O)Nc1cccc(C(F)(F)F)c1)Nc1cccc(C(F)(F)F)c1 | -4.4 | 2.4 | 101.2 | -3.4 | -12.9 | -11.1 | x | x
Cc1cccc2cc(C(c3nnnn3CC3CCCO3)N3CCCc4ccccc43)c(=O)[nH]c12 (stereo not drawn) | 18.3* | -1.2 | 97.3 | -17.9 | -4.6 | 0.1 | 0.8 | 1.6
N#C/C(=C\c1ccco1)c1nc2ccccc2s1 | 0.7 | -3.0 | 113.6 | -20.3 | -3.0 | 7.0 | x | x
C[N+](=O)C1C(=O)Nc2ccccc21 (stereo not drawn) | 100.6* | -3.2 | x | -31.0 | x | x | 2.9 | -3.2
CC(C)C[C@H](NC(C)(C)C(=O)NC1CCCCC1)C(=O)NCC(c1ccccc1)c1ccccc1 | 21.4* | 1.3 | x | x | x | x | 1.4 | 2.1
CCOC(=O)c1[nH]c(C(=O)O)c(CCN(CC)CC)c1C | 0.8 | 2.0 | 99.6 | 21.5 | 0.3 | -1.0 | x | x
COc1cc2cc(C(=O)N(C)C3CCS(=O)(=O)C3)[nH]c2cc1OC (stereo not drawn) | 15.4* | 1.6 | 107.4 | -6.9 | 2.1 | -5.5 | 6.3 | 1.1
CC(=O)Nc1sc2c(c1-c1nc3ccccc3s1)CCCN(C(C)C)C2 | 50.2* | 27.8* | x | x | x | x | 35.1* | 54.6*
COc1ccc(-c2nnn(CC(=O)N(Cc3ccccc3Cl)C(C(=O)NCC3CCCO3)c3ccco3)n2)cc1 (stereo not drawn) | -0.8 | 1.4 | 101.8 | 2.3 | -6.8 | -6.2 | x | x
O=Cc1c(Cl)nc2ccccn12 | 4.6 | 2.3 | 97.2 | -2.8 | -2.2 | -5.8 | x | x
CCOC(=O)N1CCN(c2nc(-c3ccccc3)c3ccccc3n2)CC1 | x | x | 91.5 | -15.5 | 1.5 | -14.6 | x | x
CC(C)CC(NC(=O)CC12CC3CC(CC(C3)C1)C2)C(=O)NC1=NCCS1 (stereo not drawn) | 5.5 | -1.3 | 78.3 | 1.7 | -0.2 | 2.4 | x | x
CCc1nnc(NC(=O)CSc2nnc(CNC(=O)c3ccccc3)o2)s1 | 21.8* | 0.7 | 94.7 | -1.3 | 0.6 | x | 8.8 | 3.6
Cc1nc(N2N=C(c3ccc(Cl)cc3)CC2c2ccco2)sc1C(=O)N(C)C (stereo not drawn) | -3.5 | 2.0 | 97.9 | -8.1 | -13.8 | 6.3 | x | x
COc1ccc(S(=O)(=O)NCC(=O)N(CC(=O)NCC2CCCO2)Cc2ccc(F)cc2)cc1 (stereo not drawn) | 14.1* | -4.9 | 101.3 | 1.1 | -0.1 | 3.3 | 0.6 | 2.6
CC(=O)Nc1sc2c(c1-c1nc3ccccc3s1)CN(C(C)C)CC2 | 36.1* | 2.9 | 110.8 | -18.3 | 77.8* | x | 24.1* | 57.0*
CN(CCCC1CCCC1)C(=O)c1cc(COc2ccc(F)cc2F)on1 | -1.0 | -0.1 | 108.0 | -0.3 | 0.4 | -11.7 | x | x
CCn1nc(C(=O)NNC(=O)c2ccccc2)c2ccccc2c1=O | 24.3* | -0.8 | 102.3 | -5.7 | 2.2 | x | 5.6 | 3.5
COc1ccc(S(=O)(=O)N2CCCC2CNC(=O)C(=O)NCc2ccc(C)cc2)cc1 (stereo not drawn) | 2.8 | -1.0 | 98.3 | 5.5 | -0.7 | x | x | x
O=S(=O)(c1cccc2nsnc12)N1CCN(C/C=C\c2ccccc2)CC1 | -2.7 | -0.3 | 106.0 | -26.6 | 0.8 | 22.6 | x | x
CCSc1nc(O)c(Cc2ccccc2)c(=O)[nH]1 | 13.2* | 13.9 | x | -0.5 | -1.9 | -1.6 | 4.0 | 6.3
COc1ccc(C(=O)NC2(C(F)(F)F)C(=O)Nc3c2c(=O)[nH]c(=O)n3CCc2ccc(OC)c(OC)c2)cc1 (stereo not drawn) | 5.1 | -0.3 | x | 0.4 | -0.3 | 1.3 | x | x
Cc1c(Br)c([N+](=O)[O-])nn1CC(=O)Nc1nccs1 | -5.2 | -2.3 | 110.0 | -9.4 | 1.3 | 0.1 | x | x
SMILES | MBD2 inh | UHRF1 MBD2 ctr | Pemphigus Ab inh | SUMO1 PPI mod | DNMT1 inh | NS3 helicase inh | UHRF1 DNA bind | MBD2 DBD conf
COc1ccc(-n2nnnc2-c2ccc(S(C)(=O)=O)cc2Cl)cc1 | 13.3* | 24.0* | 97.8 | 3.3 | 2.6 | 4.2 | 0.7 | 5.3
COc1ccc(C(=O)OCC(=O)c2c[nH]c3ccccc23)cc1OC | 14.0* | 21.8* | 145.1 | 7.4 | -21.4 | x | 5.4 | 1.6
Cc1cc(C(=O)O)ccc1-n1c(C)cc(C=C2C(=O)c3ccccc3C2=O)c1C | 0.8 | -2.3 | 103.9 | 0.2 | 10.1 | 13.0 | x | x
COc1cc(N(C)C)ccc1C=c1c2ccccc2n2c1cc(-c1ccccc1)[n+]2C | 26.6* | 43.2* | 68.0 | -19.3 | -14.0 | x | 62.1* | 57.6*
COc1ccc(-n2c(NC(=O)c3ccco3)c(C#N)c3nc4ccccc4nc32)cc1 | 3.0 | 11.0 | 98.2 | 33.5 | 13.2 | 7.4 | x | x
O=C1N[C@@H](Cc2ccccc2)COC(=O)[C@@H](Cc2ccc(F)cc2)CC/C=C/C[C@H]1CC(=O)N(CCO)Cc1ccccc1 | 15.4* | 0.0 | 104.9 | 5.2 | -8.3 | x | 4.7 | 5.9
Oc1ccc(N2CCN(Cc3c(-c4ccccc4)nc4ccccn34)CC2)cc1 | 80.5* | 0.2 | 105.3 | 6.0 | -2.9 | 0.3 | 9.5 | 1.7
Cc1ccc(S(=O)(=O)/N=C2\C=C(NS(=O)(=O)c3ccccc3)C(=O)c3ccccc32)c(C)c1 | -16.7 | -2.3 | 99.0 | 26.4 | 1.8 | x | x | x
CCc1nnc(NC(=O)CN2CCN(Cc3ccccc3Cl)CC2)s1 | 16.9* | 20.2 | 99.6 | 4.7 | -0.8 | -2.2 | 7.9 | 6.0
CCOc1ccc(CCNC(=O)CS(=O)(=O)Cc2nc(-c3cccc(OC)c3)oc2C)cc1 | -3.5 | -0.5 | 65.4 | -4.3 | -2.9 | -17.9 | x | x
COc1ccc(C(=O)N(CC(=O)NC(C)(C)C)c2ccc3c(c2)OCCO3)cc1OC | 16.4* | 20.1 | 98.5 | -2.0 | 4.2 | -3.5 | 7.4 | 4.3
O=C(O)c1ccc2nc(-c3ccccc3)c(-c3ccccc3)nc2c1 | -0.5 | -0.2 | 92.9 | -3.3 | 2.4 | 24.0 | x | x
Cc1ccc2nc(-c3cccc(Br)c3)c(Cc3cccc(F)c3)n2c1 | 6.8 | 13.7 | x | x | x | x | x | x
Oc1cccc(CN2CCOCC2)c1O | 44.6* | 84.6* | 117.0 | -4.7 | -2.3 | x | 5.7 | 4.6
